Screening results: PubChem BioAssay, The Scripps Research Institute Molecular Screening Center
CHO-K1 Ca antag: M1 antagonist counterscreen hit in parental CHO-K1 cells. 360,000 tested, 0.6% active. ATP-induced calcium, Fluo-8 fluorescence. inhibition, % at 3 µM;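 active = inhibition above a per-plate cutoff, the plate's mean sample inhibition plus 3 SD, cut at about 24% in these data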;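 also: 0% = DMSO plus EC80 ATP and 100% = DMSO alone without ATP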
OX1R antag-1: OX1R (HCRTR1) antagonists, primary screen, fluorescence, CHO/OX1R cells, Fluo-8 calcium, orexin A; 330,000 tested, 0.43% active; Fluo-8 calcium fluorescence; AID 434989, 2010; Orexin/Hypocretin receptor type 1 (Homo sapiens), O43613; inhibition, % at 5 µM;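 active = inhibition above its plate's threshold, mean inhibition of all tested compounds on the plate plus 3 SD, cut at about 37% in these data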;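 also: 0% = orexin A challenge wells and 100% = SB-334867-A antagonist wells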
Target sequence (O43613 whole entry, looked up): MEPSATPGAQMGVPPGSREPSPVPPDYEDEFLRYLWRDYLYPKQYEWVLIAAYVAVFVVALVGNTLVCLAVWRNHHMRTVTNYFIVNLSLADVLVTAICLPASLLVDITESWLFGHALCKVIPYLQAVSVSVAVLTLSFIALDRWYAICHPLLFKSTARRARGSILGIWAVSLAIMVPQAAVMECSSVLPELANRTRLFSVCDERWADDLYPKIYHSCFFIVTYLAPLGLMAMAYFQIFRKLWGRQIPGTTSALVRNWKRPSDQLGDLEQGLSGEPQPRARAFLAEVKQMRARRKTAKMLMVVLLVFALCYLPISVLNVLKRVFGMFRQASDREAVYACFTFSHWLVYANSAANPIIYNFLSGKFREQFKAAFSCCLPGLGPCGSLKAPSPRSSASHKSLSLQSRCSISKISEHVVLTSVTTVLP
OX1R antag-2: antagonists of human orexin 1 receptor (OX1R). AID 485270, 2010. 330,000 tested, 1.8% active. OX1R-expressing cells, FRET antagonist read-out. inhibition, % at 6.6 µM; in the data active = inhibition mostly above about 38%, no sharp cut-off; inactive = mostly below about 40%;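 also: 0% = agonist challenge alone and 100% = reference antagonist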
M1 ag parental: counter-screen for M1 agonists: effect in parental CHO-K1 cells | Fluo-8 calcium fluorescence; scaled to maximal ATP response, vehicle zero | 360,000 tested, 0.48% active | activation, % at 3 µM; in the data active = activation above about 15%;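 also: untransfected CHO-K1 host cells lacking M1 receptor as counterscreen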
CHO parental Ca: ATP-evoked calcium signal inhibitors, parental CHO, primary screen, counter-screen for OX1R antagonist project, cell-based, fluorescence, Fluo-8 calcium dye; inhibition, % at 5.6 µM; parental CHO-K1, ATP-induced calcium, Fluo-8 fluorescence; AID 463079, 2010; 330,000 tested, 0.63% active;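 active = inhibition above that plate's mean sample inhibition plus 3 SD, cut at about 26% in these data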;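 also: 0% = ATP-challenged DMSO wells and 100% = DMSO wells without ATP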
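Material – parental CHO cells · Reagent – ATP stimulus · Compound – single nominal dose of 5.6 µM per compound · Detection – Fluo-8 fluorescence · Read-out basis – percent inhibition of calcium signal · Controls – ATP-challenged DMSO wells low, unchallenged DMSO wells high · Repeats – no replicates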
CHO-K1 Ca PAM: nonselective calcium activators in parental CHO-K1 cells, primary screen, counter-screen for M1 PAM project, cell-based, Fluo-8 calcium fluorescence, full deck, 1536-well; ATP EC20; 0% at ATP EC20, 100% at ATP max; activation, % at 3 µM; 360,000 tested, 0.02% active; AID 602247, 2012;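 active = activation above the run cutoff, the mean activation of all test compounds plus 3 SD, cut at about 40% in these data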;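 also: peak over basal fluorescence ratio in a 140 s read after ATP addition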
OX1R Fluo8 conf: OX1R (HCRTR1) antagonists, confirmation, fluorescence, CHO/OX1R cells, Fluo-8 calcium, orexin A. shares compounds with OX1R antag-1. orexin A calcium Fluo-8 fluorescence. inhibition, % at 5 µM. 1,100 tested, 38% active; in the data active = inhibition above about 29%;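 also: 0% = agonist challenge alone and 100% = reference antagonist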
CHO Ca triplic: ATP-evoked calcium inhibition in parental CHO, counter-screen for OX1R antagonist project, cell-based, fluorescence, CHO-K1, triplicate. shares compounds with OX1R antag-1. ATP-induced calcium, Fluo-8 fluorescence. inhibition, % at 5.6 µM. 1,100 tested, 9.3% active;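 active = inhibition above a per-plate limit, the mean inhibition of that plate's test compounds plus 3 SD, cut at about 25% in these data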;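 also: 0% = ATP challenge with DMSO and 100% = DMSO without ATP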
Numbers without * were called inactive; nt = not tested or not shown. Hits are enriched below; roughly 2.9% of the tested compounds scored in any of these assays.

SMILES | CHO-K1 Ca antag | OX1R antag-1 | OX1R antag-2 | M1 ag parental | CHO parental Ca | CHO-K1 Ca PAM | OX1R Fluo8 conf | CHO Ca triplic
COc1ccc(C2OC3=C(Nc4cc(C)c(C)cc4N3)C2=O)cc1 (stereo not drawn) | -9 | -19 | 21 | 0 | -7 | -13 | nt | nt
COCCNc1nnc(SCC(=O)NC(=O)c2ccccc2)s1 | -8 | 2 | 15 | 0 | 4 | 16 | nt | nt
O=C(COC(=O)c1ccc(O)cc1)NC(=O)NCc1ccccc1 | 1 | 0 | 1 | 7 | -11 | 8 | nt | nt
Cc1cccc(N(CC(=O)NCCSCc2ccco2)S(=O)(=O)c2ccccc2)c1 | 8 | 32 | 59 | 2 | -11 | 5 | nt | nt
CCN(C(=O)COC(=O)/C=C/c1c(C)nn(-c2ccccc2)c1C)C1CCS(=O)(=O)C1 (stereo not drawn) | -2 | -22 | 9 | 0 | -12 | -11 | nt | nt
COc1ccc(/C=C2\SC(=S)N(NC(=O)c3ccncc3)C2=O)cc1OC | nt | -19 | 22 | nt | -6 | nt | nt | nt
COC(=O)c1ccc(NC(=O)c2ccc3nccnc3c2)cc1 | -11 | -10 | 39 | 7 | -15 | 24 | nt | nt
CSc1nsc(SC)c1NC(=O)OCCc1ccccn1 | -21 | -11 | 12 | 1 | -7 | 28 | nt | nt
CCOC(=O)[C@H]1[C@H]2COc3ccc(OC)cc3[C@@H]2N2C(=O)CN(CCc3c[nH]c4ccccc34)C(=O)[C@@]12C | -17 | -27 | 5 | 5 | -17 | 8 | nt | nt
CC(C)Oc1ccc(CNC(=O)c2cc(S(=O)(=O)N3CCOCC3)cn2C)cc1 | -6 | -18 | 1 | 1 | -2 | -6 | nt | nt
COCc1cc(CN(C)C(=O)C2CCC(=O)N(Cc3cccc(OC)c3)C2)[nH]n1 (stereo not drawn) | -13 | 4 | 1 | 1 | -1 | 18 | nt | nt
COc1cc(/C=C/C(=O)CC(=O)/C=C/c2ccc(O)c(OC)c2)ccc1O | 29* | 34 | 10 | 19* | 23 | -15 | 31* | 30*
Cc1ccc(S(=O)(=O)Nc2ccc3c(c2)OCCO3)c(C)c1NS(C)(=O)=O | 2 | -4 | -8 | 0 | -5 | 7 | nt | nt
Cc1cccc(C(=O)N2CCC(Cc3ccccc3)CC2)c1[N+](=O)[O-] | -1 | -29 | 19 | 3 | -13 | 16 | nt | nt
O=C(COc1ccc(C(=O)NCc2cccnc2)cc1)Nc1cccc(C(F)(F)F)c1 | 13 | 28 | 34 | 9 | 16 | -27 | 12 | 17
COC(=O)c1ccc(C2OCC(C)(C)CO2)cc1 | -8 | -69 | -2 | 0 | 9 | 7 | nt | nt
CN(C(=O)c1ccc(NC(=O)Cc2ccc(NC(=O)C3CCN(C(=O)c4ccccc4)CC3)cc2)cc1)C1CCCC1 | -8 | nt | nt | 0 | nt | 16 | nt | nt
CCC(C)(C)c1ccc(OCCCC[n+]2ccc(C)cc2)c(C(C)(C)CC)c1 | nt | 27 | 20 | nt | 24 | nt | nt | nt
CCOc1ccc(CCNC(=O)c2cc(C)nc3ccccc23)cc1OCC | -6 | -22 | 40 | 1 | -14 | 0 | nt | nt
COc1ccc2c(c1)C(C)=CC(C)(C)N2S(=O)(=O)c1ccc(C)cc1 | -5 | -11 | 25 | 0 | 12 | 12 | nt | nt
COCCNC(=O)CN1C(=O)c2cccc3cccc1c23 | 0 | 2 | 16 | 0 | 2 | -10 | nt | nt
N#Cc1ccccc1S(=O)(=O)N1CCN(C(=O)C2CCCCC2)CC1 | 5 | -21 | 3 | 0 | -8 | -21 | nt | nt
Cc1ccc(-c2nc3ccc(Br)cn3c2Cc2ccsc2)cc1 | -26 | nt | nt | 0 | nt | 9 | nt | nt
COc1ccc(C(=O)Nc2nc(CC(=O)NCc3c(F)cccc3F)cs2)cc1 | 1 | nt | nt | 8 | nt | 11 | nt | nt
Cc1c(C(=O)Nc2ccc(S(=O)(=O)N(C)C3CCN(C)CC3)cc2)oc2c(Cl)cccc12 | -2 | 43* | 7 | 3 | 10 | -1 | 0 | 0
SMILES | CHO-K1 Ca antag | OX1R antag-1 | OX1R antag-2 | M1 ag parental | CHO parental Ca | CHO-K1 Ca PAM | OX1R Fluo8 conf | CHO Ca triplic
Cc1nnc(N/N=C/c2cccc(C(F)(F)F)c2)n1N | -11 | -1 | 22 | 1 | -9 | 2 | nt | nt
COc1ccc(C2c3[nH]c4ccccc4c3C[C@H]3C(=O)N(c4ccccc4C(=O)N4CCC(C(=O)O)CC4)C(=O)N23)cc1 (stereo partly drawn) | -1 | -14 | 21 | 0 | -2 | -9 | nt | nt
O=C(NCCN1C(=O)S/C(=C\c2ccccc2)C1=O)c1cc(S(=O)(=O)N2CCOCC2)c(Cl)cc1Cl | 21 | 30 | 34 | 15* | 19 | -13 | 59* | 4
Cc1cc(C)cc(OCC(=O)NNC(=O)c2cc3ccccc3o2)c1 | -15 | -4 | 9 | 1 | -11 | 23 | nt | nt
CC(=O)c1cccc(S(=O)(=O)Nc2c(C)nn(C)c2C)c1 | -14 | -22 | 6 | 1 | -11 | 8 | nt | nt
Cc1ccc(C(=O)NCCN2CCOCC2)cc1Cl | -11 | -7 | 6 | 3 | -13 | 12 | nt | nt
O=C(CN1CCOCC1)Nc1nc(-c2ccc3c(c2)CCN3S(=O)(=O)c2ccccc2)cs1 | -3 | 15 | 53 | 5 | 23 | 7 | nt | nt
Cc1oncc1C(=O)Nc1cccc(C#N)c1 | -3 | -5 | 13 | 1 | 3 | 7 | nt | nt
O=C(Nc1ccc(F)c(Cl)c1)Nc1ccc(Cl)cn1 | 14 | -5 | 9 | 2 | -5 | 4 | nt | nt
COC(=O)c1c(-c2ccc(N(C)C)cc2)sc2ccc(OC)cc12 | 8 | 65* | 30 | 4 | -19 | 1 | 16 | -7
O=C(NCCc1ccccc1)c1cccnc1N1CCCCCC1 | -18 | -18 | 27 | 1 | -16 | -3 | nt | nt
CC(c1cccs1)N(Cc1ccco1)C(=O)Nc1ccc(Cl)c(Cl)c1 (stereo not drawn) | -8 | 44* | 22 | -1 | -2 | 5 | -23 | -16
O=C(Nc1ccc(OC(F)(F)F)cc1)N1CCN(c2ccnc3cc(Cl)ccc23)CC1 | 27* | 24 | 16 | 5 | -2 | -21 | 19 | 35*
